ChEMBL document CHEMBL1938234, “Cytotoxic and antimalarial azaphilones from Chaetomium longirostre” (J Nat Prod, 2011)

Key:
Plasmodium falciparum = test: Antimalarial activity against multidrug-resistant Plasmodium falciparum K1 assessed as inhibition of [3H]-hypoxanthine incorporation; type: functional, organism-based
How it was run: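 In vitro culture of the K1 multidrug-resistant P. falciparum strain followed the Trager–Jensen method. Activity was scored by the Desjardins microculture radioisotope technique, reading [3H]-hypoxanthine uptake by the parasites. IC50 was taken as the concentration giving 50% reduction in parasite growth. Dihydroartemisinin served as the reference standard.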

MCF7 = test: Cytotoxicity against human MCF7 cells by SRB assay; type: functional, cell-based
NCI-H187 = test: Cytotoxicity against human NCI-H187 cells by SRB assay; type: functional, cell-based
KB = test: Cytotoxicity against human KB cells by SRB assay; type: functional, cell-based
[1] = Plasmodium falciparum, K1, read-out: IC50
[2] = Homo sapiens, MCF7, read-out: IC50
[3] = Homo sapiens, NCI-H187, read-out: IC50

Row | SMILES | IC50 (Plasmodium falciparum; [1]) | IC50 (MCF7; mcf7) | IC50 (NCI-H187; nci-h187) | IC50 (KB) | IC50 (MCF7; [2]) | IC50 (NCI-H187; [3]) | IC50 (Plasmodium falciparum)
1 | CCC(C)CC(C)/C=C(C)/C=C/C(=O)[C@H]1C(=O)O[C@@]2(C)C(=O)C=C3C=C([C@H]4C(=O)C=CC[C@@H]4C)OC=C3[C@@H]12 (some centres not stated) [LONGIROSTRERONE C] | 620 nM | Not Active | Not Active | 230 nM | – | – | –
2 | CCC(C)CC(C)/C=C(C)/C=C/C(=O)[C@H]1C(=O)O[C@@]2(C)C(=O)C=C3C=C([C@H]4C(=O)C[C@H](O)C[C@@H]4C)OC=C3[C@@H]12 (some centres not stated) [LONGIROSTRERONEA] | 630 nM | – | – | 1040 nM | 240 nM | 3080 nM | –
3 | CCC(C)CC(C)/C=C(C)/C=C/C(=O)C1=C2C3=COC([C@H]4C(=O)C[C@H](O)C[C@@H]4C)=CC3=CC(=O)[C@@]2(C)OC1=O (some centres not stated) [LONGIROSTRERONE D] | – | – | – | 6380 nM | 38200 nM | 18400 nM | Not Active
4 | C[C@H]1[C@@H](O)O[C@@H]2O[C@@]3(C)CC[C@H]4[C@H](C)CC[C@@H]1[C@@]24OO3 [ARTENIMOL] | 4 nM | – | – | – | – | – | –
5 | COc1cccc2c1C(=O)c1c(O)c3c(c(O)c1C2=O)C[C@@](O)(C(=O)CO)C[C@@H]3O[C@H]1C[C@H](N)[C@H](O)[C@H](C)O1 [DOXORUBICIN] | – | – | – | 330 nM | 2290 nM | 110 nM | –
6 | CCC(C)CC(C)/C=C(C)/C=C/C(=O)C[C@H]1C2=COC([C@H]3C(=O)C[C@H](O)C[C@@H]3C)=CC2=CC(=O)[C@]1(C)O (some centres not stated) [LONGIROSTRERONEB] | 3730 nM | Not Active | Not Active | 1520 nM | – | – | –
7 | Cc1c2ccncc2c(C)c2c1[nH]c1ccccc12 [ELLIPTECINE] | – | – | – | 1250 nM | – | 1820 nM | –
